Data set [1] deals with Rattus norvegicus. Briefly: Inhibitory dose in the rat PCA test following iv administration. It is filed as functional. Conditions: read-out: ID50 (the source's name).
Data set [2] deals with Rattus norvegicus. In words: Antiallergic activity in the rat PCA test following iv administration relative to M&B 22,948, the dose of which was 0.1 mg/kg for 100% inhibition. Format: functional.
Data set [3] is filed under the species Rattus norvegicus. Briefly: Biological activity. It is filed as functional.
The subject of data set [4] is Rattus norvegicus. Briefly: Inhibitory dose in the rat PCA test following oral administration. It is filed as functional. Particulars: read-out: ID50 (the source's name).
A short description of data set [5]: The function log (MrI) where M, is the molecular weight of the test compound and I is its activity relative to the reference compound 1, expresses the biological activity in molar terms. Format: functional. Put shortly:
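Relative activity I from iv rat PCA 100%-inhibition comparison with M&B 22,948, converted to molar terms as log(Mr·I) using the compound's molecular weight.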

The nature of data set [6]: Association constant at 25 degree C in aqueous media. Format: ADME. The method, boiled down: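 Spectroscopic method in aqueous buffer at 25 °C. Values are thermodynamic pKa's corrected for the ionic strength of the buffer solutions.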

Take `CC(=O)c1cc(F)cc(NC(=O)c2nnn[nH]2)c1O` [EFLUMAST]: the ED50 in data set [1] amounted to 0.004 mg/kg; in data set [4] it was 0.16 mg/kg. In data set [2], the Relative activity was 20. Also, in data set [3], the “Log [MrI]” value stood at 3.724.

For the molecule `CC(=O)Nc1cc(NC(=O)c2nn[nH]n2)c(O)c(C(C)=O)c1`, the Log MrI in data set [5] stood at 2.19. The molecule further had a Relative activity in data set [2] of 0.5.

A word on the pKa: it is the pH at which an ionisable group is half protonated. For `CC(=O)c1cc(F)cc(C(=O)Nc2nnn[nH]2)c1O`, the pKa turned out to be 4.2 in data set [6] (aqueous media, read-out: pKa) and 7.1 in data set [6] (buffer). This molecule had a Relative activity in data set [2] of 0.5. In addition, in data set [3], the “Log [MrI]” value came to 2.123.

The molecule `O=C(Nc1nn[nH]n1)c1cc([N+](=O)[O-])ccc1O` came in with a Log MrI in data set [5] of 2.1. The molecule further returned a Relative activity in data set [2] of 0.5.

Regarding `Cc1cc(NC(=O)c2nn[nH]n2)c(O)c(C(=O)O)c1`, in data set [5], the Log MrI is 1.72. The Relative activity in data set [2] amounted to 0.2.

With `O=C(Nc1nn[nH]n1)c1cc(O)ccc1O`, in data set [5], the Log MrI was found to be 1.34. In data set [2], this molecule had a Relative activity of 0.1.

`CCOC(=O)c1cc(C)cc(NC(=O)c2nn[nH]n2)c1O` had a Log MrI in data set [5] of 3.46. The Relative activity in data set [2] stood at 10.

Consider `COC(=O)c1cc(C)cc(NC(=O)c2nn[nH]n2)c1O`, for which, in data set [5], the Log MrI is 2.74. In data set [2], the Relative activity was 2.

In the case of `CC(=O)Nc1ccc(O)c(C(=O)Nc2nn[nH]n2)c1`, in data set [2], the Relative activity is 0.01. Further, the “Log [MrI]” value in data set [3] was 0.418.

These data come from ChEMBL document CHEMBL1123158, “Synthesis and quantitative structure-activity relationships of antiallergic 2-hydroxy-N-1H-tetrazol-5-ylbenzamides and N-(2-hydroxyphenyl)-1H-tetrazole-5-carboxamides” (J Med Chem, 1986).
